ChEMBL document CHEMBL1127630, “New dual inhibitors of neutral endopeptidase and angiotensin-converting enzyme: rational design, bioavailability, and pharmacological responses in experimental hypertension” (J Med Chem, 1994)
Each block holds one molecule with its values, some of them ahead of it.

Assays:
[1] = molecular target: T1, Angiotensin-converting enzyme (Mus musculus, UniProt P09470); test: Inhibitory potency against angiotensin converting enzyme by displacement of [3H]trandolaprilate binding in mouse lung
T1 sequence (P09470 whole entry): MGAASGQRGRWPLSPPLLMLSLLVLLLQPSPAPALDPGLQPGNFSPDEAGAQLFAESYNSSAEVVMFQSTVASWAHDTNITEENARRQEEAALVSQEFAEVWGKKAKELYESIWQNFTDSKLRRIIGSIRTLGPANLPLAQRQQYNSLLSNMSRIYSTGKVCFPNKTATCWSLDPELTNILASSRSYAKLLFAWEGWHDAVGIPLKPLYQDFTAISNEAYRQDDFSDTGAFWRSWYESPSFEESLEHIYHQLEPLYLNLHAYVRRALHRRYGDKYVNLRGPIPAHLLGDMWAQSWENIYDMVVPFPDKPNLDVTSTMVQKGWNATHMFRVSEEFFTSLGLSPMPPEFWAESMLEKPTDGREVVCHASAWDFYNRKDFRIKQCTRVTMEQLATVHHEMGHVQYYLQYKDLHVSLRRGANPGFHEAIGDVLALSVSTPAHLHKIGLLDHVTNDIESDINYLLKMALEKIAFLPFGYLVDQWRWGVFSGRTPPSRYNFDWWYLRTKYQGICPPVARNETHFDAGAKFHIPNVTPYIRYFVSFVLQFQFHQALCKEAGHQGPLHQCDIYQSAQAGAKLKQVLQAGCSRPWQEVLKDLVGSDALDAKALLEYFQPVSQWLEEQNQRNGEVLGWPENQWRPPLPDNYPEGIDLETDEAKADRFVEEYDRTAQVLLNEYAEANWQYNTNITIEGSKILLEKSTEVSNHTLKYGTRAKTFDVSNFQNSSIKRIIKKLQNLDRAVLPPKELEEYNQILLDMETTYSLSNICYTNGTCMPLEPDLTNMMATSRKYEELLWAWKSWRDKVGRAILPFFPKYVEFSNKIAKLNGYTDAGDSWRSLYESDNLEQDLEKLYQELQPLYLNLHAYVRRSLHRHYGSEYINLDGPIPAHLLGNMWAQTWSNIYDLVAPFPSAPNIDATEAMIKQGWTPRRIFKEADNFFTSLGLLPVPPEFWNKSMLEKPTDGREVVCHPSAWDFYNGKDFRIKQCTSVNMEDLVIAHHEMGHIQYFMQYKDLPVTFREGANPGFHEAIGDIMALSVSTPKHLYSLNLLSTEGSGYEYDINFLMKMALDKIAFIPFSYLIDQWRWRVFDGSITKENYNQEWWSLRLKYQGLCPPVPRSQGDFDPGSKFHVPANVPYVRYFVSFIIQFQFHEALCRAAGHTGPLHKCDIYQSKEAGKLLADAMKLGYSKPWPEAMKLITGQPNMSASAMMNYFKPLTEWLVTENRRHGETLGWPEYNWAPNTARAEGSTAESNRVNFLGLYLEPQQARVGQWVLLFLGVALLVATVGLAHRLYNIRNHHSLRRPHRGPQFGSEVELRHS

[2] = molecular target: T2, Angiotensin-converting enzyme (Mus musculus) (UniProt P09470); test: Inhibition of lung Angiotensin Converting Enzyme (ACE) in mouse at a dose of 2.6*10e-5 mol/kg after 20 min oral administration
T2 sequence (whole entry): T1 sequence (P09470 whole entry)
Summary of the method: (§1)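 Prescreen in mice: single oral dose of 2.6 X 10-5 mol/kg of prodrug (thioacetyl and benzyl ester protected, tested as stereoisomer mixtures). Inhibition of binding of a tritiated ACE probe to lung measured 20 and 60 min after dosing. Mean ± SEM of three experiments, three mice each.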

[3] = molecular target: T2, Angiotensin-converting enzyme (Mus musculus); test: In vivo inhibition of lung Angiotensin Converting Enzyme (ACE) in mouse at a dose of 2.6*10e-5 mol/kg after 60 min oral administration; type: functional, organism-based; summary of the method: as §1
[4] = molecular target: T2, Angiotensin-converting enzyme (Mus musculus); test: In vivo inhibition of lung ACE was observed at 30 min after oral administration of the compound; type: organism-based; parameters: concentration or dose not given beside the values
Mus musculus = test: In vivo inhibition of lung ACE was observed at 60 min after oral administration; type: functional; parameters: concentration or dose not given beside the values
[5] = molecular target: T2, Angiotensin-converting enzyme (Mus musculus); test: In vivo inhibition of lung ACE was observed at 120 min after oral administration of the compound; type: functional, organism-based; parameters: concentration or dose not given beside the values
[6] = molecular target: T2, Angiotensin-converting enzyme (Mus musculus); test: In vivo inhibition of lung ACE was observed at 240 min after oral administration of the compound; type: functional, organism-based; parameters: concentration or dose not given beside the values
[7] = molecular target: T3, Neprilysin (Mus musculus) (UniProt Q61391); test: Inhibition of Neutral Endopeptidase activity was measured by using the displacement of [3H]-HACBOGly from mouse kidney after 1 hr oral administration; parameters: scale not given: the % may be the effect or the level left
T3 sequence (whole entry): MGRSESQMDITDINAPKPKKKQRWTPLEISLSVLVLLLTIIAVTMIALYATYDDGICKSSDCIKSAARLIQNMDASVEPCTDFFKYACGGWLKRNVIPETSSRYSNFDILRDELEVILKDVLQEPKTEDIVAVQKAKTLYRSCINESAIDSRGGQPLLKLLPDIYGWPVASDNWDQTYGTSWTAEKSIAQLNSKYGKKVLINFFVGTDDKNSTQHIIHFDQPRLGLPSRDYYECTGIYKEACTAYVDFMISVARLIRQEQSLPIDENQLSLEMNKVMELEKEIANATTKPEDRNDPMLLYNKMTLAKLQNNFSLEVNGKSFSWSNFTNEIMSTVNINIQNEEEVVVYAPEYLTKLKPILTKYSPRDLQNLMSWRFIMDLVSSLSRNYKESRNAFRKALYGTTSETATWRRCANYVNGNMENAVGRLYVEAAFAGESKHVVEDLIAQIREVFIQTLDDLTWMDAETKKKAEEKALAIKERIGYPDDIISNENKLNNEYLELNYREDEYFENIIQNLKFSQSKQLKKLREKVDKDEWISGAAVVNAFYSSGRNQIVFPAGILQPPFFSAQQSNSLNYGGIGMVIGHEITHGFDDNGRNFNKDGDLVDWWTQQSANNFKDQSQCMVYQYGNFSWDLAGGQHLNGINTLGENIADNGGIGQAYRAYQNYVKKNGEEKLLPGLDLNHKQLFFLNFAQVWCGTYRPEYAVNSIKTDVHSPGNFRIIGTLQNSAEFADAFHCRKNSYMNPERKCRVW
Summary of the method: (§2)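 Mice dosed orally at 2.6 X 10-6 mol/kg in 10% ethanol/10% cremophor/80% water. [3H]HACBOGly (1 uCi) injected iv at intervals after dosing. Kidneys taken 15 min later, homogenized in 50 mM Tris-HCl pH 7.4 at 4 °C and filtered, radioactivity counted. Inhibition expressed as percent displacement versus control. Nonspecific binding defined with coinjected retrothiorphan (10.000 eq).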

[8] = molecular target: T3, Neprilysin (Mus musculus); test: Inhibition of Neutral Endopeptidase activity was measured by using the displacement of [3H]HACBOGly from mouse kidney after 2 hr oral administration; parameters: scale not given: the % may be the effect or the level left; summary of the method: as §2
[9] = molecular target: T3, Neprilysin (Mus musculus); test: Inhibition of Neutral Endopeptidase activity was measured by using the displacement of [3H]HACBOGly from mouse kidney after 4 hr oral administration; parameters: scale not given: the % may be the effect or the level left; summary of the method: as §2

Structure (SMILES): CC(=O)SCC(C(=O)N[C@@H](C)C(=O)OCc1ccccc1)C(C)c1ccc(F)c(F)c1 (some centres not stated)
- inhibition [2]: 35%
- inhibition [3]: 22%

Structure (SMILES): Cc1ccccc1C(C)C(CS)C(=O)NC(Cc1ccc(O)cc1)C(=O)O (configuration not stated)
- IC50 [1]: 210 nM

Structure (SMILES): COc1ccc(C(C)C(CS)C(=O)NC(Cc2ccc(O)cc2)C(=O)O)cc1OC (configuration not stated)
- IC50 [1]: 4 nM

Structure (SMILES): COc1ccc(C(C)C(CSC(C)=O)C(=O)N[C@@H](Cc2ccc(OC(C)=O)cc2)C(=O)OCc2ccccc2)cc1 (some centres not stated)
- inhibition [2]: 14%
- inhibition [3]: 33%

Structure (SMILES): CCC(c1ccccc1)C(CS)C(=O)NC(Cc1ccc(O)cc1)C(=O)O (configuration not stated)
- IC50 [1]: 110 nM

Structure (SMILES): CC(c1ccccc1)C(CS)C(=O)NC(Cc1ccc(O)cc1)C(=O)O (configuration not stated)
- IC50 [1]: 4.3 nM

Structure (SMILES): CC[C@H](NC(=O)C(CSC(=O)c1ccccc1)C(C)c1ccccc1)C(=O)O (some centres not stated)
- Control [4]: 73%
- Control (Mus musculus): 57%
- Control [5]: 39%
- Control [6]: 30%
- Control [7]: 100%
- Control [8]: 97%
- Control [9]: 73%

Structure (SMILES): C[C@@H](c1ccccc1)[C@@H](CS)C(=O)N[C@@H](Cc1ccccc1)C(=O)O (stereo in doubt; 48c)
- Ki [1]: 1.9 nM

Structure (SMILES): CC(c1ccc(N)cc1)C(CS)C(=O)NC(Cc1ccc(O)cc1)C(=O)O (configuration not stated)
- IC50 [1]: 12 nM

Structure (SMILES): C[C@@H](c1ccccc1)[C@@H](CS)C(=O)N[C@@H](Cc1ccccc1)C(=O)O (stereo in doubt; 48a)
- Ki [1]: 26 nM

Structure (SMILES): CC(c1ccc(F)cc1)C(CS)C(=O)NC(Cc1ccc(O)cc1)C(=O)O (configuration not stated)
- IC50 [1]: 6.9 nM

Structure (SMILES): CC(NC(=O)C(CS)C(C)c1ccc2c(c1)OCO2)C(=O)O (configuration not stated)
- IC50 [1]: 9.5 nM

Structure (SMILES): CC(=O)Oc1ccc(C[C@H](NC(=O)C(CSC(C)=O)C(C)c2ccc(F)c(F)c2)C(=O)OCc2ccccc2)cc1 (some centres not stated)
- inhibition [2]: 24%
- inhibition [3]: 19%

Structure (SMILES): CC(=O)SCC(C(=O)N[C@@H](Cc1ccc(O)cc1)C(=O)OCc1ccccc1)C(C)c1ccccc1 (some centres not stated)
- inhibition [2]: 20%
- inhibition [3]: 7%

Structure (SMILES): CC(c1ccccc1)C(CS)C(=O)NC(COCc1ccccc1)C(=O)O (configuration not stated)
- IC50 [1]: 43 nM

More lines, now with the values ahead:

- Ki [1]: 80 nM
Structure (SMILES): C[C@H](NC(=O)[C@H](CS)[C@@H](C)c1ccccc1)C(=O)O (stereo in doubt; 44a)

- Ki [1]: 4.5 nM
Structure (SMILES): C[C@H](NC(=O)[C@H](CS)[C@@H](C)c1ccccc1)C(=O)O (stereo in doubt; 44c)

- IC50 [1]: 19 nM
Structure (SMILES): CC(C)CC(NC(=O)C(CS)C(C)c1ccccc1)C(=O)O (configuration not stated)

- IC50 [1]: 100 nM
Structure (SMILES): CC(C)C(NC(=O)C(CS)C(C)c1ccccc1)C(=O)O (configuration not stated)

- IC50 [1]: 7 nM
Structure (SMILES): CCCCC(NC(=O)C(CS)C(C)c1ccccc1)C(=O)O (configuration not stated)

- IC50 [1]: 5 nM
Structure (SMILES): CC(NC(=O)C(CS)C(C)c1ccc(F)c(F)c1)C(=O)O (configuration not stated)

- Ki [1]: 95 nM
Structure (SMILES): C[C@H](NC(=O)[C@H](CS)[C@@H](C)c1ccccc1)C(=O)O (stereo in doubt; 44d)
